Shown are actives, neighbours in structure and some others; about 1.6% of the full set was active somewhere.
Lipid droplet: hepatic lipid droplet formation modulation | AML12 mouse hepatocytes, oleate lipid droplets, BODIPY imaging | inhibition, % at 6.5 µM | 240,000 tested, 0.4% active;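 active = lipid droplet intensity inhibited by at least 50%, with more than 500 cells counted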
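Assay system: AML12 hepatocytes (mouse); Probe or stimulus: oleic acid at 100 µM to induce lipid droplet formation; Dosing: compound at 6.5 µM only; Schedule: compound with oleate, overnight; Detection: fluorescence imaging, 20x objective, two fields per well; Measure: % inhibition of lipid droplet signal.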
SR-BI uptake up: enhances SR-BI lipid uptake from DiI-HDL; CHO ldlA[mSR-BI] cells, DiI-HDL uptake fluorescence, 3 h; 100 = double the neutral-control signal; activation, % at 12.5 µM; 320,000 tested, 0.096% active; AID 504775;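 active = mean replicate activation of at least 60% and every replicate at or above 60%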
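Assay system: LDL receptor-deficient CHO ldlA cells overexpressing murine SR-BI / Medium: BSA-supplemented, HEPES-buffered Ham's F12, pH 7.4 / Probe or stimulus: DiI-labelled HDL at 10 µg/mL final / Timing: compound with DiI-HDL co-incubation, 3 h at 37 °C / Technique: bottom-read cell fluorescence after medium removal, ex 550/em 595 nm / Measure: HDL uptake via cellular fluorescence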
NOD2 RIPK2 PPI: NOD2-RIPK2 protein interaction inhibition; inhibition, % at 4.98 µM; CHO BLA complementation NOD2-RIPK2, CCF4 ratio; 360,000 tested, 0.38% active; in the data active = inhibition above about 21%
TLR4 MyD88 comp: inhibitors of human TLR4-MyD88 binding; HeLa CL3-4 TLR4/MyD88 BLA complementation, FRET ratio; inhibition, % at 8.4 µM; 200,000 tested, 0.18% active; AID 861; in the data active = inhibition above about 25%
Target sequence (O00206 whole entry, looked up): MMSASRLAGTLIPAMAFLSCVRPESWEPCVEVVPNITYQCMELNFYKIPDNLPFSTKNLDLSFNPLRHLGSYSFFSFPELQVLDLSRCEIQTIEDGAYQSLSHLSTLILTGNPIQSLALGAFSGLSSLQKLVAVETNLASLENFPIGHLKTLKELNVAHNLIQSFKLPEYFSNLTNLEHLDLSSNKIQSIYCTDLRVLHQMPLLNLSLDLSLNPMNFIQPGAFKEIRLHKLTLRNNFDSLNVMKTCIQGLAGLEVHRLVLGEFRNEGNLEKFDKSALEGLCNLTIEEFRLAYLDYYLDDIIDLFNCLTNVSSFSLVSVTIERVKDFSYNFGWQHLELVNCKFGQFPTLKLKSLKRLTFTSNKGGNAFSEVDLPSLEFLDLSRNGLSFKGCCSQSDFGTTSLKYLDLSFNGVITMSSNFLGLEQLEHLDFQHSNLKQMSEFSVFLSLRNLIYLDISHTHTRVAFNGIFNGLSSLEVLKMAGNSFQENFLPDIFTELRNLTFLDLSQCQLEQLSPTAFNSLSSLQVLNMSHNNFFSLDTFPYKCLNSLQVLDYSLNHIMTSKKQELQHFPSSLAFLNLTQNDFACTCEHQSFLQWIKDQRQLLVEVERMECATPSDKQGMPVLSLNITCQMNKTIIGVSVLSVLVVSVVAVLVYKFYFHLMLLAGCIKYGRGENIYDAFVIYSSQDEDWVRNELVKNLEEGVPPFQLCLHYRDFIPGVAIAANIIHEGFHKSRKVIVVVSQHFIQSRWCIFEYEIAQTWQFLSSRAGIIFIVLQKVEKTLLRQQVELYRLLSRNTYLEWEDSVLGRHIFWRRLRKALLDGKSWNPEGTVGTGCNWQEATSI
Target sequence (Q99836 whole entry, looked up): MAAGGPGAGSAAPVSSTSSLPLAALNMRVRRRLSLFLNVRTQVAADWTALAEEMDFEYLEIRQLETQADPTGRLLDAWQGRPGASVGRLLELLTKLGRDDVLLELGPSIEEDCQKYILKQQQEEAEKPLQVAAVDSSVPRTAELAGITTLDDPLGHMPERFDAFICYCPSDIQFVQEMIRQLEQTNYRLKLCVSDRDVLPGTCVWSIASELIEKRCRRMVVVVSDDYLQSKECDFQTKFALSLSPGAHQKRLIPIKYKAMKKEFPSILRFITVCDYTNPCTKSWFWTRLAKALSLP
TLR9-MyD88 block: TLR9-MyD88 interaction inhibition | CHO BLA complementation TLR9-MyD88, CCF4 FRET ratio | inhibition, % at 4.98 µM | 340,000 tested, 0.21% active;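 active = inhibition above the mean over all tested compounds plus 3 SD, cut at about 21% in these data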
SR-BI HDL uptake: blocks mouse SR-BI lipid uptake from DiI-HDL. inhibition, % at 12.5 µM. Q61009. 320,000 tested, 0.96% active. ldlA[mSR-BI] CHO cells, DiI-HDL uptake fluorescence, 3 h;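 active = mean replicate inhibition of at least 70% and a set share of replicates each scoring 70 or more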
A number is an active result; n = inactive; x = not tested or not shown.

SMILES	Lipid droplet	SR-BI uptake up	NOD2 RIPK2 PPI	TLR4 MyD88 comp	TLR9-MyD88 block	SR-BI HDL uptake
COc1ccccc1CNC(=O)COc1ccc(C)cc1	n	718	n	x	n	n
COc1ccc(Nc2cc(Cl)nc(N)n2)cc1	n	66.7	n	n	n	n
Cc1cc(OCC(=O)Nc2ccc(N3CCCC3)cc2)cc(C)c1Cl	n	n	n	n	n	87.4
COc1ccc2ccccc2c1/C=N/NC(=O)c1nnn(-c2nonc2N)c1C(C)C	n	n	n	x	n	77
O=C(COC(=O)c1cc([N+](=O)[O-])ccc1N1CCOCC1)c1ccc(Br)cc1	x	n	n	x	n	79
CCc1ccccc1OCC(=O)Nc1ccc(N2CCCC2)cc1C	x	n	n	x	n	n
COc1ccc(C2CC2C(C)=O)cc1 (stereo unspecified)	n	n	n	n	n	n
Cc1cc2[nH]c(=S)[nH]c2cc1C	n	n	n	n	n	72.8
COc1cc([N+](=O)[O-])ccc1NC(=O)Nc1cnccn1	n	n	n	x	n	n
Cc1ccc2nc(NNC(=O)c3ccc(S(=O)(=O)N4CCc5ccccc5C4)cc3)sc2c1	n	n	n	n	n	119.3
COc1ccc(/C=C2\SC(=S)N(CCCC(=O)NNC(=O)c3ccccc3O)C2=O)cc1	n	n	n	n	n	109.6
O=C(Nc1cccc(-c2csc(Nc3ccc(Cl)cc3)n2)c1)c1ccccc1	n	n	n	x	n	98
COc1cc(NC(=O)c2ccc([N+](=O)[O-])o2)ccc1NC(=O)c1ccco1	n	n	n	x	n	n
Cc1ccccc1NS(=O)(=O)c1ccc(C(=O)NNC(=O)c2ccccc2O)cc1	x	n	n	x	n	84
N#Cc1ccccc1NC(=O)C1SC(=Nc2ccccc2)C(C(=O)Nc2ccc(Cl)cc2)=C1N (stereo unspecified)	n	n	n	n	n	107.8
CSc1ccc(C(C(C(=O)c2cccs2)N2CCOCC2)N2CCOCC2)cc1 (stereo unspecified)	x	65.3	n	n	n	n
COc1ccccc1OCCCCN1CCN(C(c2ccccc2)c2ccccc2)CC1	n	n	n	n	n	n
O=C(N/N=C/c1c[nH]c2ccccc12)c1cc(-c2ccccc2)n[nH]1	n	n	n	n	n	n
CN=C1S/C(=C\c2ccc(OCC(=O)OC)c(OC)c2)C(=O)N1C	n	440.9	n	x	n	n
CCCC(=O)Nc1ccc(Cl)c(NC(=O)CC)c1	x	n	n	n	n	n
COc1cc(C(=O)NCCOc2ccc(F)cc2)c(Br)c(OC)c1OC	n	n	n	n	n	n
COc1ccc(C(=O)NCCCN2CCCC2=O)cc1S(=O)(=O)N1CCOCC1	x	x	n	x	n	x
Cc1cc(C)c2nc(NNC(=O)c3ccc(S(=O)(=O)N4CC(C)CC(C)C4)cc3)sc2c1 (stereo unspecified)	n	n	n	n	n	138.7
NNC(=O)c1sc(-c2ccc(Cl)cc2)cc1N	n	n	n	n	n	110.1
COc1ccc(C(=O)NNC2=C(C(=O)C(F)(F)F)CCC2)cc1	n	n	n	x	x	95
SMILES	Lipid droplet	SR-BI uptake up	NOD2 RIPK2 PPI	TLR4 MyD88 comp	TLR9-MyD88 block	SR-BI HDL uptake
COc1ccc(C(C)=O)cc1COC(=O)c1ccc(C)c(S(=O)(=O)N2CCOCC2)c1	x	n	n	x	n	70.5
C[C@@H]1CN([C@H](C)CO)C(=O)c2cc(NS(=O)(=O)c3cn(C)cn3)ccc2O[C@@H]1CN(C)S(C)(=O)=O	x	n	n	x	n	n
C/C(CCC12CC3CC(CC(C3)C1)C2)=N\NC(N)=S	n	n	n	n	n	n
COc1cc(/C=N/n2nnnc2Nc2ccccc2)cc(OC)c1OC	n	n	n	n	n	89
O=C(Cn1nc(-c2ccccc2)ccc1=O)Nc1ccc(NC(=O)c2ccccn2)cc1	n	n	n	n	n	74.7
Cn1c(SCC(=O)Nc2cccc(S(=O)(=O)NC3=NCCCCC3)c2)nnc1-c1ccccc1	n	n	n	n	n	n
COc1ccc(CCNC(=O)c2ccc(-c3cccc([N+](=O)[O-])c3)o2)cc1OC	n	n	n	n	n	72
CC(=O)c1cccc(Nc2nc(-c3sc(C)nc3C)cs2)c1	n	n	n	x	n	71
Oc1ccccc1/C=N/Nc1nc2ccccc2o1	n	n	n	x	n	93.2
CCC(C)c1ccccc1NC(=O)COC(=O)c1ccc2[nH]c3c(c2c1)CCCC3 (stereo unspecified)	59	n	n	n	n	n
CC1(c2ccc(Cl)cc2)NC(=O)N(CC(=O)N2CCc3ccccc32)C1=O (stereo unspecified)	x	n	n	x	n	n
C/C(=N\NC(=O)c1nnn(-c2nonc2N)c1-c1ccccc1)c1ccccc1O	n	n	n	x	n	86
CC(C)(C)n1nnnc1C(c1cc2ccccc2o1)N1CCOCC1 (stereo unspecified)	x	x	n	x	x	x
CC1CC(C)CN(C2CCN(Cc3cccnc3)CC2)C1 (stereo unspecified)	n	n	n	n	n	n
O=C(c1cc(-c2cccs2)nn1-c1ccccc1)N1CCN(S(=O)(=O)c2ccccc2)CC1	x	n	n	x	n	n
CCOC(=O)c1ccccc1NC(=S)N1CCN(C2CCCCC2)CC1	n	x	n	n	n	x
CCOC(=O)c1ccccc1NC(=S)N1CCN(C(=O)c2ccco2)CC1	n	n	n	x	n	n
COc1ccc([N+](=O)[O-])cc1NC(=O)c1ccc(-n2nc(C)cc2C)cc1	n	n	n	n	n	90.1
COc1ccc(NC(=O)/C=C/c2ccccc2[N+](=O)[O-])c(OC)c1	n	n	n	n	n	n
OCCCc1nc2ccccc2n1CCc1ccccc1	n	n	n	n	n	n
Cc1ccc(-c2c(C(=O)N/N=C/c3ccc4c(c3)OCO4)nnn2-c2nonc2N)cc1	n	n	n	x	n	76
Cc1ccc(N=C2NC(=O)/C(=C/c3cn(C)c4ccccc34)S2)cc1C	n	n	n	n	n	81.1
CCC(Sc1nccn1C)C(=O)Nc1ccc(Cl)cn1 (stereo unspecified)	n	n	n	n	n	n
O=C(Nc1cc(S(=O)(=O)N2CCOCC2)ccc1N1CCOCC1)C1CCCO1 (stereo unspecified)	n	n	n	n	n	n
CC1(C)NC(=O)N(CC(=O)OCC(=O)c2ccc(F)cc2)C1=O	x	152	n	x	n	n
Cc1nc(NCCc2ccccc2F)c(C#N)c(C)c1[N+](=O)[O-]	n	n	n	n	n	74.4
